Compound activity deposited in PubChem by Broad Institute.
A1 apoptosis 2: A1 inhibition read as caspase activation; MEF A1-2A-BIM cells, caspase-Glo luminescence, 3 h; percent of clofoctol response, DMSO zero; caspase activation, % (concentration not given with the values); 24,000 tested, under 10 active; in the data active means caspase activation above about 5.9%; inconclusive means no clear call, values can overlap the other calls; inactive means below about 2.2%
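system = A1-2A-BIM-expressing MEF cells | quantity = 2500 MEF cells/well | dosing = 50 nL compound per well, pinned | schedule = overnight cell settling, then 3 h compound exposure, 37 °C | signal = luminescence from DEVD-luciferin Caspase-Glo reagent, 1:1 in 50 mM HEPES, 1 h RT | read-out = Caspase-3/7 activation, seen as rise in luminescence signal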
INS-1E rescue: INS-1E beta cell protection from cytokine death. INS-1E cytokine-induced death, ATP luminescence, 48 h; normalised: neutral wells 0, positive control 100. 20,000 tested, 0.1% active. protection from cytokine-induced ATP loss, % at 10 µM. AID 488910;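 active means mean replicate protection from cytokine-induced ATP loss at least 50% and at least 75% of replicates each reaching 50%; inconclusive means meets only one of the two criteria, mean or replicate share; inactive means fails both the mean and replicate share criteria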
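Material: INS-1E rat cells; Quantity: 8000 cells/well; Buffer or medium: phenol-red-free RPMI with 5% fetal bovine serum; Probe or stimulus: cytokine cocktail of IFN-γ, TNF-α and IL-1β; Compound dosing: single test concentration per compound, delivered by pin transfer; Incubation: 48 h co-treatment, 10 min post-lysis read; Signal: CellTiter-Glo luminescence.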
T cruzi HTS: intracellular Trypanosoma cruzi inhibition | 22,000 tested, 4.9% active | activity score (inhibition), % at 5.01 µM | intracellular Trypanosoma cruzi in host cells, plate reader; in the data active means activity score above about 55%; inconclusive means no clear call, values can overlap the other calls;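 further: parasites and compound incubated about four days before reading; 0% = median of neutral control wells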
* marks the source's active call; other numbers are inactive results. This excerpt belongs to a sample that is enriched for hits.

`C[C@H](CO)N1C[C@H](C)[C@H](CN(C)Cc2ccc(Cl)c(Cl)c2)Oc2ccc(NC(=O)Nc3cccc4ccccc34)cc2CC1=O` gave A1 apoptosis 2 2.1, INS-1E rescue -4.8 and T cruzi HTS 68.5*.
`C[C@@H]1CN([C@H](C)CO)C(=O)c2cccc(NS(=O)(=O)c3ccccc3)c2O[C@H]1CN(C)Cc1ccc(C(=O)Nc2ccccc2N)cc1` gave INS-1E rescue -10.3 and T cruzi HTS 47.0.
`Cc1ccccc1CN(C)C[C@@H]1OCc2cn(nn2)CCCC(=O)N([C@@H](C)CO)C[C@H]1C` gave T cruzi HTS -32.7.
C[C@@H]1CN([C@H](C)CO)C(=O)Cc2cc(NC(=O)Nc3ccc4c(c3)OCO4)ccc2O[C@@H]1CN(C)Cc1ccc(Oc2ccccc2)cc1 was read as INS-1E rescue -37.4 and T cruzi HTS 72.8*.
C[C@@H]1CN([C@H](C)CO)C(=O)c2cccc(NC(=O)Nc3cccc4ccccc34)c2O[C@@H]1CN(C)C(=O)Nc1ccc(C(F)(F)F)cc1 was read as A1 apoptosis 2 -0.4, INS-1E rescue -105.3 and T cruzi HTS 64.8*.
For C[C@@H]1CN([C@H](C)CO)C(=O)c2cc(NC(=O)Nc3ccc(C(F)(F)F)cc3)ccc2O[C@H]1CN(C)Cc1ccncc1 the results were A1 apoptosis 2 0.1, INS-1E rescue 3.3 and T cruzi HTS 1.5.
C[C@H](CO)N1C[C@H](C)[C@H](CN(C)S(=O)(=O)c2cccs2)Oc2c(NS(C)(=O)=O)cccc2C1=O was read as A1 apoptosis 2 -0.2, INS-1E rescue 10.3 and T cruzi HTS -17.7.
Screening C[C@H]1CN([C@@H](C)CO)C(=O)Cc2cc(NS(=O)(=O)c3cn(C)cn3)ccc2O[C@@H]1CN(C)Cc1ccc2c(c1)OCO2 returned INS-1E rescue 8.9 and T cruzi HTS -8.0.
C[C@H](CO)N1C[C@H](C)[C@@H](CN(C)Cc2ccc(-c3ccccc3)cc2)Oc2ccc(NC(=O)CCC(F)(F)F)cc2C1=O was read as T cruzi HTS 4.1.
C[C@H]1CN([C@@H](C)CO)C(=O)Cc2cc(NC(=O)Nc3ccc(C(F)(F)F)cc3)ccc2O[C@H]1CN(C)Cc1ccncc1 was read as A1 apoptosis 2 2.1, INS-1E rescue -1.4 and T cruzi HTS 67.6*.
Screening COc1ccc(C#Cc2cnc3c(c2)C(=O)N([C@H](C)CO)C[C@H](C)[C@H](CN(C)Cc2cccc(C(F)(F)F)c2)O3)cc1OC returned A1 apoptosis 2 -0.4 and T cruzi HTS 83.6*.
C[C@H](CO)N1C[C@H](C)[C@H](CN(C)S(C)(=O)=O)Oc2ncc(-c3cc4ccccc4o3)cc2C1=O was read as T cruzi HTS 14.4.
Screening C[C@H](CO)N1C[C@H](C)[C@H](CN(C)Cc2ccc(Oc3ccccc3)cc2)Oc2ccc(NC(=O)c3ccncc3)cc2C1=O returned INS-1E rescue -1.7 and T cruzi HTS -0.2.
C[C@H]1CN([C@@H](C)CO)C(=O)c2cccc(NC(=O)Nc3ccc(C(F)(F)F)cc3)c2O[C@@H]1CN(C)Cc1ccc(C(=O)O)cc1 was read as A1 apoptosis 2 -0.8, INS-1E rescue 0.9 and T cruzi HTS 1.1.
For O=C(NO)c1cccc(C(=O)N/N=C/c2ccccc2O)c1 the results were A1 apoptosis 2 -2.3, INS-1E rescue -24.1 and T cruzi HTS -0.7.
`Cc1noc(C)c1NC(=O)N(C)C[C@@H]1Oc2ccc(NC(=O)Nc3ccc(F)cc3)cc2C(=O)N([C@H](C)CO)C[C@H]1C` gave A1 apoptosis 2 0.0, INS-1E rescue 21.9 and T cruzi HTS 3.0.
`C[C@@H]1CN([C@H](C)CO)C(=O)c2cccc(NC(=O)c3ccc(-c4nccs4)cc3)c2O[C@@H]1CN(C)Cc1ccc(Oc2ccccc2)cc1` gave INS-1E rescue -51.8 and T cruzi HTS 41.7.
For COc1ccc(NC(=O)Nc2ccc3c(c2)C(=O)N([C@H](C)CO)C[C@H](C)[C@H](CN(C)Cc2ccc(Cl)c(Cl)c2)OCCCC[C@H](C)O3)cc1 the results were A1 apoptosis 2 -1.5.
For C[C@H](CO)N1C[C@H](C)[C@H](CN(C)S(=O)(=O)c2ccccc2)Oc2c(NS(=O)(=O)c3ccc(F)cc3)cccc2C1=O the results were INS-1E rescue 3.7 and T cruzi HTS 9.5.
`COc1ccc(NC(=O)N(C)C[C@@H]2Oc3c(NC(=O)c4cnccn4)cccc3C(=O)N([C@H](C)CO)C[C@@H]2C)cc1` gave A1 apoptosis 2 -0.2, INS-1E rescue 8.5 and T cruzi HTS 2.8.
For C[C@H](CO)N1C[C@H](C)[C@H](CN(C)C(=O)NC2CCCCC2)Oc2ncc(C#Cc3ccc(C(F)(F)F)cc3)cc2C1=O the results were INS-1E rescue -26.8 and T cruzi HTS 88.3*.
For C[C@@H]1CN([C@@H](C)CO)C(=O)c2cc(NC(=O)Cn3cnnn3)ccc2O[C@H]1CN(C)S(=O)(=O)c1cn(C)cn1 the results were INS-1E rescue 3.4 and T cruzi HTS -23.4.
`C[C@H](CO)N1C[C@H](C)[C@@H](CN(C)Cc2ccc(C(=O)Nc3ccccc3N)cc2)Oc2c(cccc2N(C)C)C1=O` gave A1 apoptosis 2 2.8, INS-1E rescue -1.1 and T cruzi HTS 6.5.
Screening COC(=O)[C@@]1(Cc2ccccc2N=[N+]=[N-])N=C(c2ccc(OCCCO)cc2)O[C@H]1c1ccccc1CN=[N+]=[N-] returned A1 apoptosis 2 -1.0.
`C[C@H](CO)N1C[C@H](C)[C@H](CN(C)Cc2ccc(C(=O)Nc3ccccc3N)cc2)Oc2ccc(NC(=O)Nc3ccc(F)cc3)cc2CC1=O` gave INS-1E rescue 31.4 and T cruzi HTS 66.3*.
For C[C@H]1CN([C@@H](C)CO)C(=O)c2cccc(NC(=O)c3nc4ccccc4s3)c2O[C@H]1CN(C)Cc1ccncc1 the results were INS-1E rescue 3.6 and T cruzi HTS 32.6.
Screening COc1ccc(C#Cc2cnc3c(c2)C(=O)N([C@H](C)CO)C[C@H](C)[C@H](CN(C)C)O3)cc1OC returned A1 apoptosis 2 0.0 and T cruzi HTS 82.8*.
Screening C[C@@H]1CN([C@H](C)CO)C(=O)c2cc(NS(=O)(=O)c3ccccc3)ccc2O[C@@H]1CN(C)Cc1ccc(Cl)c(Cl)c1 returned INS-1E rescue -2.0 and T cruzi HTS -7.5.
C[C@@H]1CN([C@H](C)CO)C(=O)c2cccc(NC(=O)c3ccc(-c4nccs4)cc3)c2O[C@@H]1CN(C)Cc1ccc(C(F)(F)F)cc1 was read as A1 apoptosis 2 0.7, INS-1E rescue -23.4 and T cruzi HTS 43.8.
Screening C[C@H]1CN([C@@H](C)CO)C(=O)c2cccc(NC(=O)C3CC3)c2O[C@@H]1CN(C)S(=O)(=O)c1ccccc1 returned A1 apoptosis 2 -0.8, INS-1E rescue 8.8 and T cruzi HTS -12.4.
